# Measurements taken from ChEMBL document CHEMBL5678806, “NMS-P937, an orally available, specific small-molecule polo-like kinase 1 inhibitor with antitumor activity in solid and hematologic malignancies” (Mol Cancer Ther, 2012).
# Activity calls are given as the source filed them. The calls are words filed in the database; no cut-off is given here.
# Experiments:
# [1] = system: A549; assay: Antiproliferative activity against human A549 cells assessed as inhibition of cell growth incubated for 72 hrs by cell-titer glo assay; format: functional, cell-based; conditions: A549, 72 h
# How it was run: (§1)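 Cells seeded 10,000–30,000/cm² (adherent) or 100,000/mL (suspension) in medium with 10% fetal calf serum; after 24 h treated in duplicate with serial dilutions for 72 h. Viable cells read by CellTiter-Glo luminescence; IC50 from sigmoidal fit; at least two independent experiments.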
# [2] = system: U2OS; assay: Effect on cell morphology in human U2OS cells expressing GFP/alpha-tubulin fusion protein assessed as misaligned chromosomes […] at 1 uM incubated for 24 hrs by laser scanning confocal microscopy analysis; format: functional, cell-based
# [3] = system: NCI-H520; assay: Antiproliferative activity against human NCI-H520 cells assessed as inhibition of cell growth incubated for 72 hrs by cell-titer glo assay; format: functional, cell-based; conditions: NCI-H520, 72 h
# How it was run: (§2)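 Cells from ATCC or ECACC, kept in supplier-recommended medium with 1% penicillin-streptomycin at 37°C, 5% CO₂. Seeded at 10,000–30,000/cm² (adherent) or 100,000/mL (nonadherent) in medium with 10% fetal calf serum. Dosed after 24 h in duplicate with serial dilutions. Viable cells read by CellTiter-Glo 72 h later. IC50 from sigmoidal fit. At least two independent experiments.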
# [4] = system: U-266; assay: Antiproliferative activity against human U-266 cells assessed as inhibition of cell growth incubated for 72 hrs by cell-titer glo assay; format: functional, cell-based; conditions: U-266, 72 h
# [5] = system: M14; assay: Antiproliferative activity against human M14 cells assessed as inhibition of cell growth incubated for 72 hrs by cell-titer glo assay; format: functional, cell-based; conditions: M14, 72 h
# How it was run: (§3)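 Cells seeded at 10,000–30,000/cm² (adherent) or 100,000/mL (nonadherent) in medium with 10% fetal calf serum; after 24 h, treated in duplicate with serial dilutions for 72 h. Viable cell number read by CellTiter-Glo luminescence; IC50 from sigmoidal fit; at least two independent experiments.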
# [6] = Antiproliferative activity against human adriamycin-resistant RPMI-8226-ADR cells assessed as inhibition of cell growth incubated for 72 hrs by cell-titer glo assay; format: functional, cell-based
# [7] = Antiproliferative activity against human CL-11 cells assessed as inhibition of cell growth incubated for 72 hrs by cell-titer glo assay; format: functional, cell-based; conditions: CL-11, 72 h; how it was run: as §1
# [8] = Toxicity in nu/nu mouse xenografted with human HCT-116 cells assessed as body weight loss at 60 mg/kg, po administered for 8 days; format: organism-based; conditions: in vivo, 192 h, time 8 day
# [9] = biological target: Ephrin type-A receptor 2 (Homo sapiens, UniProt P29317); assay: Inhibition of EphA2 (unknown origin) in presence of [gamma-33P]ATP
# [10] = system: HCT-116; assay: Antitumor activity against human HCT-116 cells xenografted in nu/nu mouse assessed as tumor growth inhibition at 60 mg/kg, po administered for 8 days relative to control; format: functional; conditions: HCT-116, 192 h, time 8 day, read-out: TGI
# [11] = system: EKVX; assay: Antiproliferative activity against human EKVX cells assessed as inhibition of cell growth incubated for 72 hrs by cell-titer glo assay; format: functional, cell-based; how it was run: as §1
# [12] = system: RERF-LC-AI; assay: Antiproliferative activity against human RERF-LC-AI cells assessed as inhibition of cell growth incubated for 72 hrs by cell-titer glo assay; format: functional, cell-based; how it was run: as §2
# [13] = system: HT-29; assay: Antiproliferative activity against human HT-29 cells assessed as inhibition of colony formation at <= 8 nmol/L incubated for 72 hrs and measured after 18 days by crystal violet staining based analysis; format: functional, cell-based
# How it was run: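 HT29 colon adenocarcinoma cells exposed to a range of concentrations for 72 h, then compound removed and cells replated and grown 18 days in compound-free medium; colony formation scored.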
# [14] = biological target: Casein kinase 2 (Homo sapiens, UniProt P67870+P68400+P19784+Q8NEV1); assay: Inhibition of CK2 (unknown origin) at 10 micromol/L in presence of [gamma-33P]ATP relative to control; format: protein assay; conditions: dose 10.0 µmol/L
# [15] = biological target: Serine/threonine-protein kinase Nek11 (Homo sapiens) (UniProt Q8NG66); assay: Inhibition of 6His-tagged recombinant human full-length NEK11 expressed in baculovirus infected Sf21 cells assessed as residual activity at 0.1 uM relative to control
# Serine/threonine-protein kinase Nek11 (Homo sapiens), sequence (Q8NG66 whole entry): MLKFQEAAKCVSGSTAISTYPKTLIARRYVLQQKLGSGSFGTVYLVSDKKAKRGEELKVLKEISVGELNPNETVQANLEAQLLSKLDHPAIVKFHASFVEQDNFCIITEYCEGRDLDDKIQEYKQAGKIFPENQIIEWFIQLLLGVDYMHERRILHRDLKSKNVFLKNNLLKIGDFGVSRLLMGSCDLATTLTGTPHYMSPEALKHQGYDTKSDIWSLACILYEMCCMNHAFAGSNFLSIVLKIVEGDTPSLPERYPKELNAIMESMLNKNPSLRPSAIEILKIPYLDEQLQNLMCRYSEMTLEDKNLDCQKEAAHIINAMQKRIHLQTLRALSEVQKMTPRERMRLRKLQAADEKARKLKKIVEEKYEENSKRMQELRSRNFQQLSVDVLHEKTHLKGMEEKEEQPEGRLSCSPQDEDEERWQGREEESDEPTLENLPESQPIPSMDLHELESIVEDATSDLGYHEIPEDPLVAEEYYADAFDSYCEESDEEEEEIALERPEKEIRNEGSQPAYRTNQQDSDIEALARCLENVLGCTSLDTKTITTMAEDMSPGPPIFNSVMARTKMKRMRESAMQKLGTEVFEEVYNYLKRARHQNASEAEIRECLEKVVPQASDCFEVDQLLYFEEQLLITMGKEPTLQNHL
# [16] = system: NCI/ADR-RES; assay: Antiproliferative activity against human NCI/ADR-RES cells assessed as inhibition of cell growth incubated for 72 hrs by cell-titer glo assay; format: functional, cell-based; how it was run: as §2
# [17] = Inhibition of PKAalpha (unknown origin) in presence of [gamma-33P]ATP; parameters: species or system Homo sapiens
# [18] = system: A2780; assay: Induction of mitosis in human A2780 cells at 0.0001 to 100 uM incubated for upto 24 hrs followed by compound washout by cell titer glow assay; format: functional, cell-based; conditions: dose 0.0001-100 µM
# [19] = Antiproliferative activity against human NPA cells assessed as inhibition of cell growth incubated for 72 hrs by cell-titer glo assay; format: functional, cell-based; how it was run: as §2
# [20] = biological target: Activated CDC42 kinase 1 (Homo sapiens, UniProt Q07912); assay: Inhibition of N-terminal GST-tagged recombinant human ACK1 (1 to 389 residues) expressed in baculovirus infected Sf21 cells assessed as residual activity at 1 uM relative to control
# Activated CDC42 kinase 1, sequence (Q07912 whole entry, looked up, the tested form may be a part): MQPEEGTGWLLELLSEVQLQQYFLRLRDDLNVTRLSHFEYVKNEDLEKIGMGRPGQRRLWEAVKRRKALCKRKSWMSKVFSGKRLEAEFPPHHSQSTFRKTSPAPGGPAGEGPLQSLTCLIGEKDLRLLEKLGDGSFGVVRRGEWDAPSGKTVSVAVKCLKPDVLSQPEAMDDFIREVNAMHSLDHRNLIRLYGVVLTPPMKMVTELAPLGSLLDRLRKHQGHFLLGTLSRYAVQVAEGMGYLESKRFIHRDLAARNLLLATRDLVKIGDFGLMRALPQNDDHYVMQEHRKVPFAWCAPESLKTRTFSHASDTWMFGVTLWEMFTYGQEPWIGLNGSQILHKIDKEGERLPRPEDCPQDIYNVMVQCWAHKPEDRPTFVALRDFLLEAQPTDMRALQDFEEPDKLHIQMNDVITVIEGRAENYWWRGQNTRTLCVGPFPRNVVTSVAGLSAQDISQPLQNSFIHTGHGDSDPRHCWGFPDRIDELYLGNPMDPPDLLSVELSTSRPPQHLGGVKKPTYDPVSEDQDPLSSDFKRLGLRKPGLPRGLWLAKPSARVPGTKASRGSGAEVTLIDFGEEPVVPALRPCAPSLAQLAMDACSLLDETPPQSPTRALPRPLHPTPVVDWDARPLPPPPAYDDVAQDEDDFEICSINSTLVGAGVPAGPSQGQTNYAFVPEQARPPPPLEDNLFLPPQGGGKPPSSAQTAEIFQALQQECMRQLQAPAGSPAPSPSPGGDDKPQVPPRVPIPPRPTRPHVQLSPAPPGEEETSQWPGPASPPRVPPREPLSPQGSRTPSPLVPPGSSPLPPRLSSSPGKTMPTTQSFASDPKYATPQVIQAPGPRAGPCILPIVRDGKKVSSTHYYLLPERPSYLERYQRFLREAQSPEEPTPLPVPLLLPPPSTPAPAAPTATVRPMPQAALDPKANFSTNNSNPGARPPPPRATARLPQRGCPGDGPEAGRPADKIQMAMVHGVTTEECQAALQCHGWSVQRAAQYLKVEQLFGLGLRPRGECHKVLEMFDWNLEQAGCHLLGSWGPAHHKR
# [21] = biological target: Mitotic checkpoint serine/threonine-protein kinase BUB1 (Homo sapiens, UniProt O43683); assay: Inhibition of BUB1 (unknown origin) in presence of [gamma-33P]ATP
# Mitotic checkpoint serine/threonine-protein kinase BUB1, sequence (O43683 whole entry): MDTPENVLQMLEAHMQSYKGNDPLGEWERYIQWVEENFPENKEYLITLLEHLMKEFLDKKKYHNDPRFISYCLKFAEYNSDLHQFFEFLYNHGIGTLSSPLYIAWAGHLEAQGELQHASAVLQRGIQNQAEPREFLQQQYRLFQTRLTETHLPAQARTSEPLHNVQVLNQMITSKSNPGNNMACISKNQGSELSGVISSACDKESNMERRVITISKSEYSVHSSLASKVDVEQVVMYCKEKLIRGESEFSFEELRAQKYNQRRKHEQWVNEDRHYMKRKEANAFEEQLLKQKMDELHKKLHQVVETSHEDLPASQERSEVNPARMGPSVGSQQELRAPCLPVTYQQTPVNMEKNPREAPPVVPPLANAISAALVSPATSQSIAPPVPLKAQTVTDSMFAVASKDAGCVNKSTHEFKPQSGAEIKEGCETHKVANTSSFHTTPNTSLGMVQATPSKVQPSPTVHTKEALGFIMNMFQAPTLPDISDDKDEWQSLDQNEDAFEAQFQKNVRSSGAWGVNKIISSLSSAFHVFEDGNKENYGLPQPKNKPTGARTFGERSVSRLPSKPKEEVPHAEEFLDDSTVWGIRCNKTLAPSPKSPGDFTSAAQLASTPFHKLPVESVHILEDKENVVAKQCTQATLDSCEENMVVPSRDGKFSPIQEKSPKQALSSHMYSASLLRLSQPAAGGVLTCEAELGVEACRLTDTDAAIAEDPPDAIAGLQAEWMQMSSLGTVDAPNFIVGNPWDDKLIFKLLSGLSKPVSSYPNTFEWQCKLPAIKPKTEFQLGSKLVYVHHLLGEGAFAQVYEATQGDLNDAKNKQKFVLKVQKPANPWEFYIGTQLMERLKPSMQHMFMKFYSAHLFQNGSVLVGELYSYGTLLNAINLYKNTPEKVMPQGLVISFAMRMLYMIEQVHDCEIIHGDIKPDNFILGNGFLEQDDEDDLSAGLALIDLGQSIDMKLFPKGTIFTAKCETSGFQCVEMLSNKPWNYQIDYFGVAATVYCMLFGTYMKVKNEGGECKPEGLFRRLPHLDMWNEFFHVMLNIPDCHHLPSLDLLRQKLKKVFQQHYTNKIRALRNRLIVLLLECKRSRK
# [22] = biological target: Tyrosine-protein kinase SYK (Homo sapiens, UniProt P43405); assay: Inhibition of N-terminal His6-tagged recombinant full-length human Syk expressed in baculovirus infected Sf21 cells assessed as residual activity at 0.1 uM relative to control
# [23] = biological target: Testis-specific serine/threonine-protein kinase 1 (Homo sapiens) (UniProt Q9BXA7); assay: Inhibition of 6His-tagged recombinant human full length TSSK1 expressed in baculovirus infected Sf21 cells assessed as residual activity at 0.1 uM relative to control
# [24] = system: HCC1419; assay: Antiproliferative activity against human HCC1419 cells assessed as inhibition of cell growth incubated for 72 hrs by cell-titer glo assay; format: functional, cell-based; conditions: HCC1419, 72 h; how it was run: as §3
# [25] = Cmax in Beagle dog at 5 mg/kg, po by LC-MS analysis; format: ADME, organism-based, Canis lupus familiaris; conditions: in vivo
# [26] = Cmax in Sprague-Dawley rat at 10 mg/kg, iv by LC-MS analysis; format: ADME, organism-based; conditions: in vivo
# [27] = biological target: Protein kinase C beta type (Homo sapiens, UniProt P05771); assay: Inhibition of PKC beta (unknown origin) in presence of [gamma-33P]ATP
# Protein kinase C beta type, sequence (P05771 whole entry, the tested form may be a part): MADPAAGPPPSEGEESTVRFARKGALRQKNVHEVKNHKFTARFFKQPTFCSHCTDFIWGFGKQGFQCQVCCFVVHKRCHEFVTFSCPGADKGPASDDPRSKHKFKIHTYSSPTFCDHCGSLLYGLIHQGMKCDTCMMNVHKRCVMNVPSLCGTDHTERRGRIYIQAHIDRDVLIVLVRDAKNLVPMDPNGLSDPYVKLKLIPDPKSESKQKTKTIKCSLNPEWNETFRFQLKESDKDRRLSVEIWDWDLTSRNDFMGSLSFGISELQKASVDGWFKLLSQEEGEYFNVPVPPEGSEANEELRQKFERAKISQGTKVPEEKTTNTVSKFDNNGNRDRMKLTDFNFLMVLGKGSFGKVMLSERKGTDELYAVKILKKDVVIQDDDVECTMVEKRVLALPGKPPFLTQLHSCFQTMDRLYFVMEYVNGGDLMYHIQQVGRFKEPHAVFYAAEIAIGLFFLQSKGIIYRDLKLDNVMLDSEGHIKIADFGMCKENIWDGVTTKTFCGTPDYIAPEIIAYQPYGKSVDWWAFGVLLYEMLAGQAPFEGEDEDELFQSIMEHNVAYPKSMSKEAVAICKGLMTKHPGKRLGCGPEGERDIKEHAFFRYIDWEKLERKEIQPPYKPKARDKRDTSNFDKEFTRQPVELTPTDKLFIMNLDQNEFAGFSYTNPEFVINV
# [28] = biological target: Homeodomain-interacting protein kinase 1 (Homo sapiens) (UniProt Q86Z02); assay: Inhibition of N-terminal 6His-tagged recombinant human HIPK1 (158 to 555 residues) expressed in baculovirus infected Sf21 cells assessed as residual activity at 1 uM relative to control
# [29] = biological target: Serine/threonine-protein kinase SIK1 (Homo sapiens) (UniProt P57059); assay: Inhibition of N-terminal 6His-tagged recombinant human SIK (1 to 281 residues) expressed in baculovirus infected Sf21 cells assessed as residual activity at 1 uM relative to control
# Serine/threonine-protein kinase SIK1 (Homo sapiens), sequence (P57059 whole entry, the tested form may be a part): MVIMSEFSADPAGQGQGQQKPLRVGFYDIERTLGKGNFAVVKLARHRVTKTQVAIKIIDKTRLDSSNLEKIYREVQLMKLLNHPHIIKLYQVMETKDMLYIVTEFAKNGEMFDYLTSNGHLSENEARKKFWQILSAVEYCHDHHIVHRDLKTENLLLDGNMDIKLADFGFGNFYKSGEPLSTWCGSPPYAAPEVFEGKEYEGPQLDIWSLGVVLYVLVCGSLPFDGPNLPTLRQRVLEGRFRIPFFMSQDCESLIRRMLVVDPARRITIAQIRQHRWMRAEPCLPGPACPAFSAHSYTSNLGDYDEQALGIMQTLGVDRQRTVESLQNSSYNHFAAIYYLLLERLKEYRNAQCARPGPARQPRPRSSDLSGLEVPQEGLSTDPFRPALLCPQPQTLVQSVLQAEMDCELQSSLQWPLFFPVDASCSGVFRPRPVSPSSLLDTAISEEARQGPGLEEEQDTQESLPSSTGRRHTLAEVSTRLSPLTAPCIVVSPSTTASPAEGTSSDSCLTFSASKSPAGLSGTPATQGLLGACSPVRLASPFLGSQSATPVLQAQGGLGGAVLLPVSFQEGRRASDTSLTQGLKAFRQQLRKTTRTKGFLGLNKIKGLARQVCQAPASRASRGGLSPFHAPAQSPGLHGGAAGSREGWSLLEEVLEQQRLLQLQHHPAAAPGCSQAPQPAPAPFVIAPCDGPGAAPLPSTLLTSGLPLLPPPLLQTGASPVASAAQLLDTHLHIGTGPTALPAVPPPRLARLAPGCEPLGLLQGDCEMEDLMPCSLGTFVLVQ
# [30] = biological target: Tyrosine-protein kinase Lyn (Mus musculus) (UniProt P25911); assay: Inhibition of N-terminal his6-tagged recombinant full-length mouse Lyn expressed in baculovirus infected Sf21 cells assessed as residual activity at 1 uM relative to control
# Tyrosine-protein kinase Lyn (Mus musculus), sequence (P25911 whole entry): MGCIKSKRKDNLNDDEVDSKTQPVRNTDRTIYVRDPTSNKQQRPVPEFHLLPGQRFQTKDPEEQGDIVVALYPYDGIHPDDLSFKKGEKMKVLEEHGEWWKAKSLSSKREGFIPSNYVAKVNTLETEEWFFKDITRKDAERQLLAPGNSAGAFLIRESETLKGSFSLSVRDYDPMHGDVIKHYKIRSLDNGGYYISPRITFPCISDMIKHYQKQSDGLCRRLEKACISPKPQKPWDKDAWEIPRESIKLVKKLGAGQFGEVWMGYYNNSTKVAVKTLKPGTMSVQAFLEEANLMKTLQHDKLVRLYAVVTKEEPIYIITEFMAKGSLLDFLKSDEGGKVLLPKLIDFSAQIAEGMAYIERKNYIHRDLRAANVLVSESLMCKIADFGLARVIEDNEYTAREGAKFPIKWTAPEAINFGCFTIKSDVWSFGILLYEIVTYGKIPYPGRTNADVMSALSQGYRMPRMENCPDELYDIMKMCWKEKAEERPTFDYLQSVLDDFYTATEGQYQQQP
smiles,measurement,setting,value
CN1CCN(c2ccc(OC(F)(F)F)c(Nc3ncc4c(n3)-c3c(c(C(N)=O)nn3CCO)CC4)c2)CC1 [ONVANSERTIB],IC50,[1],175 nM
same,Activity,[2],Active
same,IC50,[3],73 nM
same,IC50,[4],40 nM
same,IC50,[5],67 nM
same,IC50,[6],1310 nM
same,IC50,[7],139 nM
same,Activity,[8],Toxic
same,IC50,[9],> 10000 nM
same,inhibition in vivo at 60 mg/kg,[10],79%
same,IC50,[11],196 nM
same,IC50,[12],90 nM
same,Activity,[13],Active
same,inhibition,[14],89.7%
same,Activity,[15],114%
same,IC50,[16],1210 nM
same,IC50,[17],> 10000 nM
same,Activity,[18],Active
same,IC50,[19],72 nM
same,Activity,[20],89%
same,IC50,[21],> 10000 nM
same,Activity,[22],96%
same,Activity,[23],67%
same,IC50,[24],42 nM
same,Cmax,[25],1.2 µM
same,Cmax,[26],6.8 µM
same,IC50,[27],> 10000 nM
same,Activity,[28],90%
same,Activity,[29],93%
same,Activity,[30],129%
